Measured values as given in ChEMBL document CHEMBL5154701, “Thieno[2,3-d]pyrimidine-2,4(1H,3H)-dione Derivative Inhibits d-Dopachrome Tautomerase Activity and Suppresses the Proliferation of Non-Small Cell Lung Cancer Cells” (J Med Chem, 2022).
Values after ≈ are worked out from the molar mass of the structure shown. Active and inactive are the calls of the source. No cut-off for these calls is given here.

Experiments:
[1] = Inhibition of human recombinant MIF2 tautomerase activity expressed in bacterial expression system assessed as PP conversion incubated for 10 mins by tautomerase assay
[2] = Solubility of the compound; type: physicochemical
[3] = species: Homo sapiens; experiment: Substrate activity at MIF2 tautomerase (unknown origin) assessed as rate constant Km
Method in brief: (§1)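 Keto-enol tautomerization kinetics with phenylpyruvate, 4-chloro-, 4-hydroxy- and 4-methoxyphenylpyruvate as substrates. Initial conversion velocities taken from the linear first 3 min of UV absorbance increase. Kcat, Km and Kcat/Km derived from these rates.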

[4] = species: Homo sapiens; experiment: Substrate activity at MIF2 tautomerase (unknown origin) assessed as rate constant Kcat; method in brief: as §1
[5] = species: Homo sapiens; experiment: Substrate activity at MIF2 tautomerase (unknown origin) assessed as ratio of Kcat to Km; method in brief: as §1
[6] = Inhibition of human MIF2 tautomerase activity expressed in Escherichia coli by anion-exchange chromatography
[7] = Inhibition of MIF2 (unknown origin); parameters: species or system Homo sapiens
[8] = test system: A549; experiment: Antiproliferative against human A549 cells assessed as inhibition of cell viability at 1 uM measured after 72 hrs by fluorescence based assay; type: functional
Method in brief: (§2)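 Cells in RPMI-1640 with 10% FBS, 37 °C, 5% CO2, seeded at 1000 cells/well and cultured overnight. Treated with compound (0.25–10 μM) for 72 h. Relative cell number from DNA content by CyQUANT Direct, with 60 min detection reagent and fluorescence read at 485/535 nm. Normalized to DMSO control. Mean ± SD of three experiments.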

[9] = test system: HCC827; experiment: Antiproliferative against human HCC827 cells assessed as inhibition of cell viability measured after 72 hrs by fluorescence based assay; type: functional; method in brief: as §2
[10] = test system: A549; experiment: Inhibition of colony formation in human A549 cells assessed as colony number measured after 5 days by crystal violet staining method; type: functional, cell-based; details: dose 1-10 µM, time 5.0 day, DDE = dose-dependent effect
Method in brief: (§3)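 Seeded at 1000 cells/well in RPMI-1640 with 10% FBS and incubated overnight. Exposed to compound or DMSO for 5 days. Fixed in 4% paraformaldehyde for 20 min, then stained with 0.5% crystal violet for 20 min. Colonies imaged, dissolved in acetic acid, and absorbance read at 590 nm. Values relative to DMSO wells. Three experiments, mean ± SD.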

[11] = test system: NCI-H1299; experiment: Inhibition of colony formation in human NCI-H1299 cells at 10 uM measured after 5 days by crystal violet staining method; type: functional; details: NCI-H1299, 120 h, time 5 day; method in brief: as §3
[12] = test system: HCC827; experiment: Inhibition of colony formation in human HCC827 cells at 10 uM measured after 5 days by crystal violet staining method; type: functional; details: HCC827, 120 h, time 5 day; method in brief: as §3
[13] = test system: NCI-H1650; experiment: Inhibition of colony formation in human NCI-H1650 cells assessed as colony number measured after 5 days by crystal violet staining method; type: functional, cell-based; details: dose 1-10 µM, time 5.0 day, DDE = dose-dependent effect; method in brief: as §3
[14] = test system: NCI-H1650; experiment: Inhibition of colony formation in human NCI-H1650 cells at 10 uM measured after 5 days by crystal violet staining method; type: functional; details: NCI-H1650, 120 h, time 5 day; method in brief: as §3
[15] = test system: NCI-H1650; experiment: Inhibition of colony formation in human NCI-H1650 cells assessed as colony size measured after 5 days by crystal violet staining method; type: functional, cell-based; details: dose 1-10 µM, time 5.0 day, DDE = dose-dependent effect; method in brief: as §3
[16] = species: Homo sapiens; experiment: Stabilization of human recombinant MIF2 expressed in bacterial expression system assessed as apparent melting temperature by fluorescence based thermal shift assay; details: DDE = dose-dependent effect
Method in brief: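 Recombinant MIF2 expressed from pET20b(+) in E. coli BL21(DE3) and purified by Q sepharose, phenyl sepharose and size exclusion (trimer), in 20 mM sodium phosphate pH 8.0. Fluorescence-based thermal shift read-out: apparent melting temperature with compound versus DMSO control, with ΔTm as the difference.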

[17] = test system: HCC827; experiment: Inhibition of colony formation in human HCC827 cells assessed as colony size measured after 5 days by crystal violet staining method; type: functional, cell-based; details: dose 1-10 µM, time 5.0 day, DDE = dose-dependent effect; method in brief: as §3
[18] = test system: NCI-H1299; experiment: Inhibition of colony formation in human NCI-H1299 cells assessed as colony number measured after 5 days by crystal violet staining method; type: functional, cell-based; details: dose 1-10 µM, time 5.0 day, DDE = dose-dependent effect; method in brief: as §3
[19] = test system: NCI-H1650; experiment: Antiproliferative against human NCI-H1650 cells assessed as inhibition of cell viability measured after 72 hrs by fluorescence based assay; type: functional; method in brief: as §2
[20] = test system: A549; experiment: Inhibition of colony formation in human A549 cells assessed as colony size measured after 5 days by crystal violet staining method; type: functional, cell-based; details: dose 1-10 µM, time 5.0 day, DDE = dose-dependent effect; method in brief: as §3
[21] = test system: A549; experiment: Inhibition of MIF2 related signalling pathway assessed as inhibition of MIF2 induced ERK phosphorylation in human A549 cells in presence of recombinant MIF2 incubated for 15 min by Western blot analysis; type: cell-based; details: dose 0.1-10 µM, DDE = dose-dependent effect
Method in brief: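 A549 (3 × 10^5/well) grown overnight in RPMI with 0.5% FBS. Stimulated 15 min with recombinant MIF2 (100 ng/mL, serum-free), alone or preincubated with compound. Lysed in RIPA with phosphatase/protease inhibitors, and 20 μg protein blotted for pERK, ERK and GAPDH. pERK:ERK densitometry normalized to control; n = 2.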

[22] = test system: A549; experiment: Inhibition of colony formation in human A549 cells at 10 uM measured after 5 days by crystal violet staining method; type: functional; details: A549, 120 h, time 5 day; method in brief: as §3
[23] = test system: HCC827; experiment: Inhibition of colony formation in human HCC827 cells assessed as colony number measured after 5 days by crystal violet staining method; type: functional, cell-based; details: dose 1-10 µM, time 5.0 day, DDE = dose-dependent effect; method in brief: as §3
[24] = test system: A549; experiment: Induction of cell cycle arrest in human A549 cells assessed as accumulation of cells in G0/G1 phase for 2 days by flow cytometry analysis; type: functional, cell-based; details: dose 5-10 µM, time 2.0 day, DDE = dose-dependent effect
Method in brief: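 A549 seeded at 1 × 10^5 per well and treated next day with compound or vehicle for 48 h. Cells trypsinized, then stained with 20 μg/mL propidium iodide plus 0.1% Triton X-100 for 15 min at room temperature. 30 000 cells acquired by flow cytometry and G0/G1, S and G2/M fractions gated. n = 3, mean ± SD.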

[25] = test system: NCI-H1299; experiment: Antiproliferative against human NCI-H1299 cells assessed as inhibition of cell viability measured after 72 hrs by fluorescence based assay; type: functional; method in brief: as §2
[26] = test system: NCI-H1299; experiment: Inhibition of colony formation in human NCI-H1299 cells assessed as colony size measured after 5 days by crystal violet staining method; type: functional, cell-based; details: dose 1-10 µM, time 5.0 day, DDE = dose-dependent effect; method in brief: as §3
[27] = test system: A549; experiment: Antiproliferative against human A549 cells assessed as inhibition of cell viability measured after 72 hrs by fluorescence based assay; type: functional; method in brief: as §2

CCCCCCCCNC(=O)c1cc(-c2ccccc2)sc1N
IC50 [1]: 13 µM

Nc1sc(-c2ccc(Cl)cc2)cc1C(=O)NCCc1ccccc1
IC50 [1]: 84 µM

CCCCn1c(=O)[nH]c2sc(-c3ccccc3)cc2c1=O
IC50 [1]: 16 µM

Cc1c(-c2cccc(C(F)(F)F)c2)sc(N)c1C(=O)N[C@@H](C)c1cccc2ccccc12
IC50 [1]: 7.9 µM

Nc1sc(-c2ccccc2)cc1C(=O)NCC1CCOC1 (centres undefined)
IC50 [1]: 168 µM

Cc1c(-c2cccc(C(F)(F)F)c2)sc2[nH]c(=O)n([C@@H](C)c3cccc4ccccc34)c(=O)c12
solubility [2]: 15 µg/mL (≈ 31.2 µM) | IC50 [1]: 2.5 µM

Cc1c(-c2ccc3c(c2)OCO3)sc2[nH]c(=O)n(Cc3ccccc3)c(=O)c12
IC50 [1]: 4.6 µM

Cc1c(-c2ccccc2)sc2[nH]c(=O)n(Cc3ccccc3)c(=O)c12
IC50 [1]: 7.6 µM

4-methoxyphenylpyruvate
Km [3]: 6.7 mM | kcat [4]: 28 s⁻¹ | kcat/Km [5]: 0.43 10^4/M/s

Cc1c(-c2ccc(Cl)cc2)sc2nc(Cc3ccccc3)[nH]c(=O)c12
IC50 [1]: 15 µM

Cc1c(-c2cccc(C(F)(F)F)c2)sc(N)c1C(=O)NCc1cccc2ccccc12
IC50 [1]: 2.6 µM

O=C(O)c1cccc(-c2cc(C(=O)O)ncc2C(=O)O)c1
IC50 [6]: 27 µM | IC50 [1]: 47 µM

CCCCNC(=O)c1cc(-c2ccccc2)sc1NC(=O)CCC
IC50 [1]: 39 µM

Cc1c(-c2ccc(Cl)cc2)sc2[nH]c(=O)n(Cc3ccccc3)c(=O)c12
IC50 [1]: 5.1 µM

Cc1c(-c2ccc(Cl)cc2)sc2[nH]c(=O)n(-c3ccccc3)c(=O)c12
IC50 [1]: 19 µM

phenylpyruvate
Km [3]: 2.4 mM | kcat [4]: 132 s⁻¹ | kcat/Km [5]: 5.5 10^4/M/s

Cc1c(-c2ccc(Cl)cc2)sc2[nH]c(=O)n(Cc3ccc(C(F)(F)F)cc3)c(=O)c12
IC50 [1]: 4.8 µM

Cc1c(-c2ccc(Cl)cc2Cl)sc2[nH]c(=O)n(Cc3ccccc3)c(=O)c12
IC50 [1]: 3.5 µM

CCOCCNC(=O)c1cc(-c2ccc(Cl)cc2)sc1N
IC50 [1]: > 100 µM

O=c1[nH]c2scc(-c3ccc(Cl)cc3)c2c(=O)n1Cc1ccccc1
IC50 [1]: 27 µM

COc1cccc(Cc2nc3sc(-c4ccc(Cl)cc4)c(C)c3c(=O)[nH]2)c1
IC50 [1]: 4.3 µM

Cc1c(-c2ccc(Cl)c(Cl)c2)sc2[nH]c(=O)n(Cc3ccccc3)c(=O)c12
IC50 [1]: 1.9 µM

Cc1c(-c2ccc(Cl)cc2)sc2nc(CCl)[nH]c(=O)c12
IC50 [1]: 17 µM

CCCCNC(=O)c1cc(-c2ccc(Cl)cc2)sc1N
IC50 [1]: 15 µM

CCCCNC(=O)c1c(N)sc(-c2ccc(Cl)cc2)c1CCCC
IC50 [1]: 15 µM

Cc1c(-c2cccc(C(F)(F)F)c2)sc2[nH]c(=O)n(Cc3cccc4ccccc34)c(=O)c12
IC50 [1]: 0.81 µM

CCCCNC(=O)c1cc(-c2ccccc2)sc1NC(C)=O
IC50 [1]: 41 µM

C=CCn1c(=O)[nH]c2sc(-c3ccc(Cl)cc3)cc2c1=O
IC50 [1]: 15 µM

Cc1c(-c2ccccc2)sc2[nH]c(=O)n(-c3ccccc3)c(=O)c12
IC50 [1]: > 100 µM

Ic1cc(-c2ccccc2)ncn1
IC50 [7]: > 100 µM

Nc1sc(-c2ccc(Cl)cc2)cc1C(=O)NCCc1ccc(Cl)cc1
IC50 [1]: 36 µM

CCCCNC(=O)c1cc(-c2ccc(Br)cc2)sc1N
IC50 [1]: 7.2 µM

4-chlorophenylpyruvate
Km [3]: 2.17 mM | kcat [4]: 68 s⁻¹ | kcat/Km [5]: 3.2 10^4/M/s

Cc1c(-c2cccc(C(F)(F)F)c2)sc(N)c1C(=O)N[C@H](C)c1cccc2ccccc12
IC50 [1]: 4.2 µM

Cc1c(-c2cccc(C(F)(F)F)c2)sc2[nH]c(=O)n([C@H](C)c3cccc4ccccc34)c(=O)c12
Activity [8]: Active | Activity ([9]; DDE = dose-dependent effect): Dde | IC50 ([9]; HCC827, 72 h): 5.2 µM | inhibition [10]: Dde | inhibition at 10 µM [11]: 90% | inhibition at 10 µM [12]: 90% | inhibition [13]: Dde | inhibition at 10 µM [14]: 90% | inhibition [15]: Dde | deltaTm [16]: Dde | inhibition [17]: Dde | inhibition [18]: Dde | Activity ([19]; DDE = dose-dependent effect): Dde | IC50 ([19]; NCI-H1650, 72 h): 5.3 µM | inhibition [20]: Dde | solubility [2]: 16 µg/mL (≈ 33.3 µM) | inhibition [21]: Dde | inhibition at 10 µM [22]: 90% | inhibition [23]: Dde | Activity [24]: Dde | IC50 [1]: 1 µM | Activity ([25]; DDE = dose-dependent effect): Dde | IC50 ([25]; NCI-H1299, 72 h): 7.6 µM | inhibition [26]: Dde | IC50 ([27]; A549, 72 h): 3 µM | Activity ([27]; DDE = dose-dependent effect): Dde

Cc1c(-c2cccc(C(F)(F)F)c2)sc2[nH]c(=O)n(Cc3ccccc3)c(=O)c12
IC50 [1]: 1.7 µM

O=c1[nH]c2scc(-c3ccccc3)c2c(=O)n1Cc1ccccc1
IC50 [1]: 36 µM

4-hydroxylphenylpyruvate
Km [3]: 3.62 mM | kcat [4]: 13 s⁻¹ | kcat/Km [5]: 0.37 10^4/M/s

Cc1c(-c2ccc(F)cc2)sc2nc(Cc3ccccc3)[nH]c(=O)c12
IC50 [1]: 17 µM
